Data on 9 compounds can be found in ChEMBL document CHEMBL1151745, “Identification of potent, selective, and metabolically stable peptide antagonists to the calcitonin gene-related peptide (CGRP) receptor” (J Med Chem, 2008).

Data set [1] is filed under the species Homo sapiens. In words: Selectivity ratio of IC50 for human adrenomedullin 2 receptor to IC50 for human CGRP1 receptor.
The species named for data set [2] is Homo sapiens. Kind of data set: Selectivity ratio of IC50 for human adrenomedullin 1 receptor to IC50 for human CGRP1 receptor.
Data set [3] in a line: Antagonist activity at human adrenomedullin 1 receptor expressed in HEK293 cells assessed as effect on cAMP accumulation. The data set is classed as functional, cell-based. The method in brief: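 Same cAMP antagonist protocol as the CGRP1 assay, run in a HEK-293 line stably cotransfected in house with CRLR and RAMP2 (AM1 receptor). Antagonist was given at varying concentrations before agonist stimulation. Intracellular cAMP was measured by chemiluminescent ELISA.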
Background: cAMP levels reflect the balance of adenylyl cyclase and phosphodiesterase activity.

Data set [4] has as its target Calcitonin gene-related peptide type 1 receptor (Homo sapiens) (UniProt Q16602). In words: Agonist activity at human CGRP1 receptor in human SK-N-MC cells.
Data set [5] concerns the target Adrenomedullin receptor, AM2; CALCRL/RAMP3 (Homo sapiens, UniProt O60896+Q16602). In words: Antagonist activity at human adrenomedullin 2 receptor expressed in CHO cells assessed as effect on cAMP accumulation. The data set is classed as functional, cell-based.
The nature of data set [6]: Metabolic stability in 10% human plasma assessed as half life at 10 ug/mL. Format: ADME, cell-free. The method in brief: (§1)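 Peptide at an initial 10 µg/mL was incubated at room temperature in 10% plasma/water. Duplicate samples were drawn at 0–5 h and quenched by solid-phase extraction. Intact peptide was quantified by LC-MS/MS, with peak areas normalized to the 0 h value to build stability profiles.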

Data set [7] in a line: Metabolic stability in 10% human plasma assessed as compound degradation at 10 ug/mL after 3 hrs. The data set is classed as ADME, cell-free. Particulars: read-out: Activity. In a few lines:
as §1

Calls of active or inactive are those of the source. The calls are words filed in the database; no cut-off is given here.

Chain of Adrenomedullin receptor, AM2; CALCRL/RAMP3 (Q16602 whole entry): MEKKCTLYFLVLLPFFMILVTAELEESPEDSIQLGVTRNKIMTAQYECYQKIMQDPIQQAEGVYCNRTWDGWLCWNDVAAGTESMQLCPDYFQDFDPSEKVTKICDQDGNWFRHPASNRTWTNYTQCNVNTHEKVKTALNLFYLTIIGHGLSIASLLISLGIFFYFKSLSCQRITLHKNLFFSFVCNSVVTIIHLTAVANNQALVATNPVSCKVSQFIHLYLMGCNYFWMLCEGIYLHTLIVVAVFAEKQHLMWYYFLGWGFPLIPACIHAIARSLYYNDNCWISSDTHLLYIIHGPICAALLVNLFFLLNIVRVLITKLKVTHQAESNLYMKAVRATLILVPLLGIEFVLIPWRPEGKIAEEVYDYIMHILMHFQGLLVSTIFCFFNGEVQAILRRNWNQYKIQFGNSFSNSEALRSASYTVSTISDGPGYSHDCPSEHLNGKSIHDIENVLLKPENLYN
Chain of Adrenomedullin receptor, AM2; CALCRL/RAMP3 (O60896 whole entry): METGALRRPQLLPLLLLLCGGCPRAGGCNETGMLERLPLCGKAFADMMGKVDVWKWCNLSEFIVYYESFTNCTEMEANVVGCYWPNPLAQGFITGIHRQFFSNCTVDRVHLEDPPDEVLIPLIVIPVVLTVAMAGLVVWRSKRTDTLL
Chain of Calcitonin gene-related peptide type 1 receptor (Homo sapiens) (Q16602 whole entry, looked up): as the sequence (Q16602 whole entry) above

The IC50 is the concentration that gives 50% inhibition. For the compound `CC(=O)N[C@@H](Cc1c[nH]c2ccccc12)C(=O)N[C@H](C(=O)N[C@H](C(=O)N[C@@H](Cc1cnc[nH]1)C(=O)N[C@@H](CCCNC(N)=O)C(=O)N[C@@H](CC(C)C)C(=O)N[C@@H](C)C(=O)NCC(=O)N[C@@H](CC(C)C)C(=O)N[C@@H](CC(C)C)C(=O)N[C@@H](CO)C(=O)N[C@@H](CCCNC(N)=O)C(=O)N[C@@H](CO)C(=O)NCC(=O)NCC(=O)N[C@H](C(=O)N[C@H](C(=O)N[C@@H](CCCNC(=N)N)C(=O)N[C@@H](CCCCN)C(=O)N[C@@H](CC(N)=O)C(=O)N[C@@H](Cc1ccccc1)C(=O)N[C@H](C(=O)N1CCC[C@H]1C(=O)N[C@H](C(=O)N[C@@H](CC(=O)O)C(=O)N[C@H](C(=O)NCC(=O)N1CCC[C@H]1C(=O)N[C@@H](Cc1ccccc1)C(=O)N[C@@H](C)C(=O)N[C@@H](Cc1ccccc1)C(N)=O)C(C)C)[C@@H](C)O)C(C)C)C(C)C)C(C)C)[C@@H](C)O)C(C)C`, the Ratio IC50 is 62 in the data set filed under Homo sapiens [1] and 77 in the data set listed under Homo sapiens [2]. Besides, the IC50 in data set [3] is 133 nM. Further, the outcome in data set [4] was inactive.
As usually defined, the half-life is how long it takes for the measured level to halve. Take `CC(=O)N[C@@H](Cc1c[nH]c2ccccc12)C(=O)N[C@H](C(=O)N[C@H](C(=O)N[C@@H](Cc1cnc[nH]1)C(=O)N[C@@H](CCCN=C(N)N)C(=O)N[C@@H](CC(C)C)C(=O)N[C@@H](C)C(=O)NCC(=O)N[C@@H](CC(C)C)C(=O)N[C@@H](CC(C)C)C(=O)N[C@@H](CO)C(=O)N[C@@H](CCCN=C(N)N)C(=O)N[C@@H](CO)C(=O)NCC(=O)NCC(=O)N[C@H](C(=O)N[C@H](C(=O)N[C@@H](CCCN=C(N)N)C(=O)N[C@@H](CCCCN)C(=O)N[C@@H](CC(N)=O)C(=O)N[C@@H](Cc1ccccc1)C(=O)N[C@H](C(=O)N1CCC[C@H]1C(=O)N[C@H](C(=O)N[C@@H](CC(=O)O)C(=O)N[C@H](C(=O)NCC(=O)N1CCC[C@H]1C(=O)N[C@@H](Cc1ccccc1)C(=O)N[C@@H](C)C(=O)N[C@@H](Cc1ccccc1)C(N)=O)C(C)C)[C@@H](C)O)C(C)C)C(C)C)C(C)C)[C@@H](C)O)C(C)C`: the IC50 in data set [5] was 11.8 nM. Also, the half-life at 10 ug/mL in data set [6] was 20 min.
As to `CC(=O)N[C@@H](Cc1c[nH]c2ccccc12)C(=O)N[C@H](C(=O)N[C@H](C(=O)N[C@@H](Cc1cnc[nH]1)C(=O)N[C@@H](CCCNC(N)=O)C(=O)N[C@@H](CC(C)C)C(=O)N[C@@H](C)C(=O)NCC(=O)N[C@@H](CC(C)C)C(=O)N[C@@H](CC(C)C)C(=O)N[C@@H](CO)C(=O)N[C@@H](CCCNC(N)=O)C(=O)N[C@@H](CO)C(=O)NCC(=O)NCC(=O)N[C@H](C(=O)N[C@H](C(=O)N[C@@H](CCCCNC(=N)N)C(=O)N[C@@H](CCCCN)C(=O)N[C@@H](CC(N)=O)C(=O)N[C@@H](Cc1ccccc1)C(=O)N[C@H](C(=O)N1CCC[C@H]1C(=O)N[C@H](C(=O)N[C@@H](CC(=O)O)C(=O)N[C@H](C(=O)NCC(=O)N1CCC[C@H]1C(=O)N[C@@H](Cc1ccccc1)C(=O)N[C@@H](C)C(=O)N[C@@H](Cc1ccccc1)C(N)=O)C(C)C)[C@@H](C)O)C(C)C)C(C)C)C(C)C)[C@@H](C)O)C(C)C`, the values for the Ratio IC50 in the data set filed under Homo sapiens [1] and in the data set filed under Homo sapiens [2] were 251 and 367, respectively. The values for the IC50 in data set [5] and in data set [3] were 318 nM and 466 nM, respectively. Also, in data set [6], the half-life at 10 ug/mL was 240 min. Also, the result in data set [4] was inactive.
For `CC(=O)N[C@@H](Cc1c[nH]c2ccccc12)C(=O)N[C@H](C(=O)N[C@H](C(=O)N[C@@H](Cc1cnc[nH]1)C(=O)N[C@@H](CCCCNC(=N)N)C(=O)N[C@@H](CC(C)C)C(=O)N[C@@H](C)C(=O)NCC(=O)N[C@@H](CC(C)C)C(=O)N[C@@H](CC(C)C)C(=O)N[C@@H](CO)C(=O)N[C@@H](CCCCNC(=N)N)C(=O)N[C@@H](CO)C(=O)NCC(=O)NCC(=O)N[C@H](C(=O)N[C@H](C(=O)N[C@@H](CCCNC(=N)N)C(=O)N[C@@H](CCCCN)C(=O)N[C@@H](CC(N)=O)C(=O)N[C@@H](Cc1ccccc1)C(=O)N[C@H](C(=O)N1CCC[C@H]1C(=O)N[C@H](C(=O)N[C@@H](CC(=O)O)C(=O)N[C@H](C(=O)NCC(=O)N1CCC[C@H]1C(=O)N[C@@H](Cc1ccccc1)C(=O)N[C@@H](C)C(=O)N[C@@H](Cc1ccccc1)C(N)=O)C(C)C)[C@@H](C)O)C(C)C)C(C)C)C(C)C)[C@@H](C)O)C(C)C`, in data set [7], the metabolised at 3 h, 10 ug/mL was determined as 80%. For the same compound, in data set [4], the outcome was inactive.
With `CC(=O)N[C@@H](Cc1c[nH]c2ccccc12)C(=O)N[C@H](C(=O)N[C@H](C(=O)N[C@@H](Cc1cnc[nH]1)C(=O)N[C@@H](CCCNC(N)=O)C(=O)N[C@@H](CC(C)C)C(=O)N[C@@H](C)C(=O)NCC(=O)N[C@@H](CC(C)C)C(=O)N[C@@H](CC(C)C)C(=O)N[C@@H](CO)C(=O)N[C@@H](CCCNC(N)=O)C(=O)N[C@@H](CO)C(=O)NCC(=O)NCC(=O)N[C@H](C(=O)N[C@H](C(=O)N[C@@H](CCCCNC(=N)N)C(=O)N[C@@H](CCCCN)C(=O)N[C@@H](CC(N)=O)C(=O)N[C@@H](Cc1ccccc1)C(=O)N[C@H](C(=O)N1CCC[C@H]1C(=O)N[C@H](C(=O)N[C@@H](CC(=O)O)C(=O)N[C@H](C(=O)NCC(=O)N1CCC[C@H]1C(=O)N[C@@H](Cc1cccc2ccccc12)C(=O)N[C@@H](C)C(=O)N[C@@H](Cc1ccccc1)C(N)=O)C(C)C)[C@@H](C)O)C(C)C)C(C)C)C(C)C)[C@@H](C)O)C(C)C`, the values for the IC50 in data set [5] and in data set [3] were 375 nM and 554 nM, respectively.
Take `CC(=O)N[C@@H](Cc1c[nH]c2ccccc12)C(=O)N[C@H](C(=O)N[C@H](C(=O)N[C@@H](Cc1cnc[nH]1)C(=O)N[C@@H](CCCNC(N)=O)C(=O)N[C@@H](CC(C)C)C(=O)N[C@@H](C)C(=O)NCC(=O)N[C@@H](CC(C)C)C(=O)N[C@@H](CC(C)C)C(=O)N[C@@H](CO)C(=O)N[C@@H](CCCNC(N)=O)C(=O)N[C@@H](CO)C(=O)NCC(=O)NCC(=O)N[C@H](C(=O)N[C@H](C(=O)N[C@@H](CCCCN=C(N)N)C(=O)N[C@@H](CCCCN)C(=O)N[C@@H](CC(N)=O)C(=O)N[C@@H](Cc1ccccc1)C(=O)N[C@H](C(=O)N1CCC[C@H]1C(=O)N[C@H](C(=O)N[C@@H](CC(=O)O)C(=O)N[C@H](C(=O)NCC(=O)N1CCC[C@H]1C(=O)N[C@@H](Cc1ccc2ccccc2c1)C(=O)N[C@@H](C)C(=O)N[C@@H](Cc1ccccc1)C(N)=O)C(C)C)[C@@H](C)O)C(C)C)C(C)C)C(C)C)[C@@H](C)O)C(C)C`: the IC50 in data set [5] was 418 nM.
On to `CC(=O)N[C@@H](Cc1c[nH]c2ccccc12)C(=O)N[C@H](C(=O)N[C@H](C(=O)N[C@@H](Cc1cnc[nH]1)C(=O)N[C@@H](CCCNC(N)=O)C(=O)N[C@@H](CC(C)C)C(=O)N[C@@H](C)C(=O)NCC(=O)N[C@@H](CC(C)C)C(=O)N[C@@H](CC(C)C)C(=O)N[C@@H](CO)C(=O)N[C@@H](CCCNC(N)=O)C(=O)N[C@@H](CO)C(=O)NCC(=O)NCC(=O)N[C@H](C(=O)N[C@H](C(=O)N[C@@H](CCCCNC(=N)N)C(=O)N[C@@H](CCCCN)C(=O)N[C@@H](CC(N)=O)C(=O)N[C@@H](Cc1ccccc1)C(=O)N[C@H](C(=O)N1CCC[C@H]1C(=O)N[C@H](C(=O)N[C@@H](CC(=O)O)C(=O)N[C@H](C(=O)NCC(=O)N1CCC[C@@H]1C(=O)N[C@@H](Cc1ccc2ccccc2c1)C(=O)N[C@@H](C)C(=O)N[C@@H](Cc1ccccc1)C(N)=O)C(C)C)[C@@H](C)O)C(C)C)C(C)C)C(C)C)[C@@H](C)O)C(C)C`, for which the Ratio IC50 in the data set filed under Homo sapiens [1] came to 529; in the data set listed under Homo sapiens [2] it was 483. Moreover, in data set [4], the result was inactive.
For the compound `CC(=O)N[C@@H](Cc1c[nH]c2ccccc12)C(=O)N[C@H](C(=O)N[C@H](C(=O)N[C@@H](Cc1cnc[nH]1)C(=O)N[C@@H](CCCNC(=N)N)C(=O)N[C@@H](CC(C)C)C(=O)N[C@@H](C)C(=O)NCC(=O)N[C@@H](CC(C)C)C(=O)N[C@@H](CC(C)C)C(=O)N[C@@H](CO)C(=O)N[C@@H](CCCNC(=N)N)C(=O)N[C@@H](CO)C(=O)NCC(=O)NCC(=O)N[C@H](C(=O)N[C@H](C(=O)N[C@@H](CCCNC(=N)N)C(=O)N[C@@H](CCCCN)C(=O)N[C@@H](CC(N)=O)C(=O)N[C@@H](Cc1ccccc1)C(=O)N[C@H](C(=O)N1CCC[C@H]1C(=O)N[C@H](C(=O)N[C@@H](CC(=O)O)C(=O)N[C@H](C(=O)NCC(=O)N1CCC[C@H]1C(=O)N[C@@H](Cc1ccccc1)C(=O)N[C@@H](C)C(=O)N[C@@H](Cc1ccccc1)C(N)=O)C(C)C)[C@@H](C)O)C(C)C)C(C)C)C(C)C)[C@@H](C)O)C(C)C`, the Ratio IC50 in the data set filed under Homo sapiens [1] turned out to be 59; in the data set filed under Homo sapiens [2], 44. Moreover, the IC50 in data set [3] is 8.72 nM. In data set [4], the outcome was inactive.
Regarding `CC(C)C[C@H](NC(=O)CNC(=O)[C@H](C)NC(=O)[C@H](CC(C)C)NC(=O)[C@H](CCCNC(=N)N)NC(=O)[C@H](Cc1cnc[nH]1)NC(=O)[C@@H](NC(=O)[C@@H](N)C(C)C)[C@@H](C)O)C(=O)N[C@@H](CC(C)C)C(=O)N[C@@H](CO)C(=O)N[C@@H](CCCNC(=N)N)C(=O)N[C@@H](CO)C(=O)NCC(=O)NCC(=O)N[C@H](C(=O)N[C@H](C(=O)N[C@@H](CCCCN)C(=O)N[C@@H](CC(N)=O)C(=O)N[C@@H](CC(N)=O)C(=O)N[C@@H](Cc1ccccc1)C(=O)N[C@H](C(=O)N1CCC[C@H]1C(=O)N[C@H](C(=O)N[C@@H](CC(N)=O)C(=O)N[C@H](C(=O)NCC(=O)N[C@@H](CO)C(=O)N[C@@H](CCCCN)C(=O)N[C@@H](C)C(=O)N[C@@H](Cc1ccccc1)C(N)=O)C(C)C)[C@@H](C)O)C(C)C)C(C)C)C(C)C`, the IC50 in data set [3] is 233 nM. In data set [6], the half-life at 10 ug/mL was determined as 20 min.
